Eight compounds from ChEMBL document CHEMBL3860031, “Design, synthesis and antitrypanosomal activity of some nitrofurazone 1,2,4-triazolic bioisosteric analogues” (Eur J Med Chem, 2016) can be followed below.

Broadly, the pEC50 is the EC50 on a negative log10 scale, so that one unit is a factor of ten. What is called Emax is the greatest response seen or fitted, relative to the assay's reference. As a reminder, the CC50 is the concentration giving 50% cytotoxicity.

A short description of data set [1]: Cytotoxicity against non-infected human U2OS cells assessed as decrease in number of cells after 96 hrs by Draq5 staining-based high content screening assay. In kind it is toxicity, cell-based. In a few lines: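 Separate plate with non-infected U2OS cells (700/well, DMEM + 10% FBS) and compounds in 15-point 2-fold dilutions, top 200 µM, 1% DMSO final. After 96 h, fixed with 4% paraformaldehyde, stained with 5 µM Draq5, cells counted by imaging. CC50 from sigmoidal variable-slope curve fitting.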

Data set [2] in a line: Selectivity index, ratio of CC50 for human U2OS cells infected with amastigote stage of Trypanosoma cruzi Y to EC50 for amastigote stage of Trypanosoma cruzi Y. The settings on record: U2OS cells infected with Trypanosoma cruzi Y amastigotes, read-out: Ratio CC50/EC50. Type of data set: toxicity, cell-based. In a few lines: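 S.I. = CC50/EC50 from the infected U2OS high-content assay. When CC50 could not be calculated, S.I. = highest tested concentration/EC50.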

The subject of data set [3] is Trypanosoma cruzi. The data set can be described thus: Antitrypanosomal activity against amastigote stage of Trypanosoma cruzi Y infected in human U2OS cells after 96 hrs by Draq5 staining-based high content screening assay. Type of data set: functional, cell-based. An outline of the steps:
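U2OS cells (700/well, high glucose DMEM + 10% heat-inactivated FBS) seeded and incubated 24 h at 37 °C/5% CO2. Infected next day with 2800 Y strain trypomastigotes from LLC-MK2 cultures in low glucose DMEM + 2% FBS. Compounds added on day 3 as 15-point 2-fold dilutions, 1% DMSO final, top 200 µM. After 96 h, fixed in 4% paraformaldehyde, 5 µM Draq5 stain, imaged. Infection ratio normalized to infected/uninfected DMSO controls. EC50 from sigmoidal variable-slope fit. Duplicate wells, three independent experiments.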

A short description of data set [4]: Cytotoxicity against human U2OS cells infected with amastigote stage of Trypanosoma cruzi Y assessed as decrease in number of cells after 96 hrs by Draq5 staining-based high content screening assay. The settings on record: U2OS cells infected with Trypanosoma cruzi Y amastigotes. In kind it is toxicity, cell-based. In a few lines: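 Run on the same infected U2OS plates as the antiparasitic read (700 cells/well, 2800 Y strain trypomastigotes, compounds from day 3, 15-point 2-fold dilutions, top 200 µM, 1% DMSO final). Cells fixed after 96 h with 4% paraformaldehyde and stained with 5 µM Draq5. Total cell count compared with DMSO-treated infected controls. CC50 = concentration giving 50% cell number, from sigmoidal variable-slope fit. Three independent experiments.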

pEC50: −log10 of the molar value. Some results are limits rather than exact numbers.

`NC(=O)NN=C(Cn1cncn1)c1ccc(F)cc1F`: in data set [1], the Activity entry is given as “Non-Toxic”. The selectivity ratio in data set [2] is greater than 3.1. Further, in data set [3], the pEC50 was 4.20 and the Emax is 96.6%.

As to `O=C(Cn1cnc([N+](=O)[O-])n1)c1ccc(F)cc1F`, the Activity entry in data set [1] was “Non-Toxic”. Besides, in data set [2], the selectivity ratio was greater than 36. In data set [3], this compound showed a pEC50 of 5.26 and an Emax of 87%.

`CC1CS(=O)(=O)CCN1/N=C/c1ccc([N+](=O)[O-])o1` (stereo unspecified) [NIFURTIMOX]: the selectivity ratio in data set [2] worked out at 78.9. In data set [3], this compound showed a pEC50 of 6.47 and an Emax of 102%. In data set [4], the CC50 at 96 h is 26.8 µM.

Regarding `NC(=O)NN=C(Cn1cnc([N+](=O)[O-])n1)c1ccc(F)cc1F`, in data set [1], the Activity entry is “Non-Toxic”. For the same compound, the selectivity ratio in data set [2] was greater than 2. Further, in data set [3], the pEC50 is 3.99 and the Emax worked out at 95.2%.

For the compound `NC(=S)NN=C(Cn1cncn1)c1ccc(F)cc1F`, the Activity entry in data set [1] is listed as “Non-Toxic”. The selectivity ratio in data set [2] was greater than 13. In data set [3], this compound had a pEC50 of 4.81 and an Emax of 95.2%.

For `O=C(Cn1ccnc1[N+](=O)[O-])NCc1ccccc1` [BENZNIDAZOLE], the selectivity ratio in data set [2] is greater than 101. In data set [3], this compound had a pEC50 of 5.40 and an Emax of 104%.

Regarding `NC(=S)NN=C(Cn1cnc([N+](=O)[O-])n1)c1ccc(F)cc1F`, in data set [1], the Activity result is recorded as “Non-Toxic”. In data set [2], the selectivity ratio is greater than 9.27. Further, in data set [3], the pEC50 is 4.67 and the Emax worked out at 92.8%.

For `O=C(Cn1cncn1)c1ccc(F)cc1F`, in data set [1], the Activity entry is reported as “Non-Toxic”. For the same compound, the selectivity ratio in data set [2] is greater than 1.4. In data set [3], this compound had a pEC50 of 3.84 and an Emax of 68.7%.
